According to publication PMC8083113 (Journal of medicinal chemistry, 2021):
Read-outs that look alike come from different tables or passages of the source.

What was measured:
[1] = Table S4; cited from earlier work
STAT3 [2] = target: T1, STAT3 (Homo sapiens, UniProt P40763); test: Western blot of STAT3 in BxPC-3; assay type: cell-based; conditions: for effect on STAT3 expression: BxPC-3, 16 h, XD2–162 up to 5 μM, 1–6 at 0.5 μM
Method in brief: (§1)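 BxPC-3 cells (500 × 10^3/well) are treated with the test compound (concentrations up to 5 μM) for 16 h. They are lysed at 4 °C by sonication in Tris/NaCl/Triton X-100/SDS buffer, pH 7.4, with protease and phosphatase inhibitors. Protein is measured by BCA, run on 10 or 12% gels and transferred to PVDF. Blots are probed overnight at 4 °C for STAT3/pSTAT3 (1:1000) and GAPDH (1:4000), imaged by near-infrared fluorescence, and quantified by densitometry.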

BxPC-3 [3] = test: MTT cytotoxicity assay in BxPC-3; assay type: cell-based
Method in brief: (§2)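 Cells (3000–6000/well) are seeded and left overnight, then exposed to the test compound or DMSO vehicle for 3 days. MTT (3 mg/ml) is added for 3 h at 37 °C, and the formazan is dissolved in DMSO and read at 570 nm. IC50 comes from dose-response curves from three independent experiments, reported as mean ± SD.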

pSTAT3 = test: Western blot of pSTAT3 in BxPC-3; assay type: cell-based; conditions: BxPC-3, 16 h treatment
Method in brief: as §1

GSPT1 = GSPT1 (Homo sapiens, UniProt P15170); test: Western blot of GSPT1 in BxPC-3; assay type: cell-based
Sequence of GSPT1 (Q96SW2 whole entry partner): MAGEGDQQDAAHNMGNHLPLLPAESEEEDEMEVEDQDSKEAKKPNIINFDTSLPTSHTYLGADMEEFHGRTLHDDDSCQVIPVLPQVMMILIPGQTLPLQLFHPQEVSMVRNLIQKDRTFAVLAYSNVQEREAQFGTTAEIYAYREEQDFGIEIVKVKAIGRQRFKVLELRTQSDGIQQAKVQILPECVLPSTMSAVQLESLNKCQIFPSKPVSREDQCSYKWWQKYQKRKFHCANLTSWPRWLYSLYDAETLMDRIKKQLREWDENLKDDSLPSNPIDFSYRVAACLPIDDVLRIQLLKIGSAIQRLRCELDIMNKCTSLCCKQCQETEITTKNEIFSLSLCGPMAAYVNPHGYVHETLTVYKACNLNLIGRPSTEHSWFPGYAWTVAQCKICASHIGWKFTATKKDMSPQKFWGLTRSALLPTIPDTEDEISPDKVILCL
Sequence of GSPT1 (Q16531 whole entry partner): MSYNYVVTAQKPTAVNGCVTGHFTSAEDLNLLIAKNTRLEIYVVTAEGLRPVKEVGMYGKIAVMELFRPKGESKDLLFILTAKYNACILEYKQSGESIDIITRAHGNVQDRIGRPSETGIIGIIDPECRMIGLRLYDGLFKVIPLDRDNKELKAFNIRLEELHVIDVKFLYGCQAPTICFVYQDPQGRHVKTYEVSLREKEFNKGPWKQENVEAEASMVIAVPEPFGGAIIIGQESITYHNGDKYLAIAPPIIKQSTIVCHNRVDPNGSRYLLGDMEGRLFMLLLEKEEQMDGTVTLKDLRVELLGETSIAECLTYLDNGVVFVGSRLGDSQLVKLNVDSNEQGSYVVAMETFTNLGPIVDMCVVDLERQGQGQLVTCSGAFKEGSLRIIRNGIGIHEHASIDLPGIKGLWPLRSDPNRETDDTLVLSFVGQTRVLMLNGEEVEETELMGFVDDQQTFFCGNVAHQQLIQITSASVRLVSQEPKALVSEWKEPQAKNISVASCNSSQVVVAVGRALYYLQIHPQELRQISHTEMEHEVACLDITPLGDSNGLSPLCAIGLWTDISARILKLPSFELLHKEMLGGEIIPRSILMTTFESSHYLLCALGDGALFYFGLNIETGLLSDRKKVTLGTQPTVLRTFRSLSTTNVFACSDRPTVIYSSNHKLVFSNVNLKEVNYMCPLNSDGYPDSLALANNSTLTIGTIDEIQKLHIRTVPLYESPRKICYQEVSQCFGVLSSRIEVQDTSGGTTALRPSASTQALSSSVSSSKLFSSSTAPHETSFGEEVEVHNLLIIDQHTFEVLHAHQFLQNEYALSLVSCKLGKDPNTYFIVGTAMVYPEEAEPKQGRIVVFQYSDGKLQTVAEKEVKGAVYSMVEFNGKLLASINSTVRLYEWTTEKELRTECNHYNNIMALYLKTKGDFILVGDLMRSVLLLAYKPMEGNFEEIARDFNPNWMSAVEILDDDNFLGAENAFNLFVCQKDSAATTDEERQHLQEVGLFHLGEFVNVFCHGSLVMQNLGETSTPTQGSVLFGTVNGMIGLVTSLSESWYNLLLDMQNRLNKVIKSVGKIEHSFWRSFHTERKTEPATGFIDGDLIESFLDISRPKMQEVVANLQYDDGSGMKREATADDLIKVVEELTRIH
Sequence of GSPT1 (P15170 whole entry): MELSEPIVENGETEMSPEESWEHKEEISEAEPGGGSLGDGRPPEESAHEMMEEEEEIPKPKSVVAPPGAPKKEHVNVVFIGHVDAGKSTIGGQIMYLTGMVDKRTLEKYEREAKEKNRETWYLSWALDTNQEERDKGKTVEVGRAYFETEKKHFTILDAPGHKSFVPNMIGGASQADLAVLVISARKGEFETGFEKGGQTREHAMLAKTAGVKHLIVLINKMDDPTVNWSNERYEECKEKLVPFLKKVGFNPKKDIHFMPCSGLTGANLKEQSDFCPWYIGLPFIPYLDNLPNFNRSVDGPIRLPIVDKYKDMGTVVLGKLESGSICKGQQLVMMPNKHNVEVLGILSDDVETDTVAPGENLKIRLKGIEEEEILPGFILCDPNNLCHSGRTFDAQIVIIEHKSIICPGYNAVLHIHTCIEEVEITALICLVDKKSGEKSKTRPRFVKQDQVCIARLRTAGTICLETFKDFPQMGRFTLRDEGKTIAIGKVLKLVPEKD
Method in brief: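 BxPC-3 cells (500 × 10^3/well) are exposed to the test compound for 16 h and lysed by sonication at 4 °C in Tris/NaCl/Triton/SDS buffer, pH 7.4, with protease and phosphatase inhibitors. After BCA quantitation, SDS-PAGE and PVDF transfer, membranes are probed overnight at 4 °C with anti-GSPT (1:1000) and GAPDH (1:4000). Detection uses near-infrared secondaries, with densitometric quantification.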

BxPC-3 [4] = test: Colony formation assay in BxPC-3; assay type: cell-based; conditions: BxPC-3, 7–10 days
ZFP91 = ZFP91 (Homo sapiens, UniProt Q96JP5+Q96SW2); test: Western blot of ZFP91 in BxPC-3; assay type: cell-based
Sequence of ZFP91 (Q96JP5 whole entry): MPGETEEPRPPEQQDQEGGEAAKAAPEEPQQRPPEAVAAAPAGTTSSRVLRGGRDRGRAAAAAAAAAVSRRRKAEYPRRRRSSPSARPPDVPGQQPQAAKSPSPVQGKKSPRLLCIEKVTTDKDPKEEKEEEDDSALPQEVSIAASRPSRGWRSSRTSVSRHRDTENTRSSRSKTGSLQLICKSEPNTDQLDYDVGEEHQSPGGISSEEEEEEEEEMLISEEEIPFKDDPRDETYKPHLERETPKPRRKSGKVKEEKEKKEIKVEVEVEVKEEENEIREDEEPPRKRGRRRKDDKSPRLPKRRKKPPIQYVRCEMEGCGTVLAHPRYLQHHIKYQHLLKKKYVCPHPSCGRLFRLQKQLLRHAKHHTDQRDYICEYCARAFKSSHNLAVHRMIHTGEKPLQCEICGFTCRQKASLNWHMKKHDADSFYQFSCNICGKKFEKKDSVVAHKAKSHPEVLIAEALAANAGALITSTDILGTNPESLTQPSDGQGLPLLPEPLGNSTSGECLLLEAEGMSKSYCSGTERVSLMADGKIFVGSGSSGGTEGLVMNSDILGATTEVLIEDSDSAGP
Sequence of ZFP91 (Q96SW2 whole entry): as the sequence (Q96SW2 whole entry partner) above
Sequence of ZFP91 (Q16531 whole entry partner): as the sequence (Q16531 whole entry partner) above

STAT3 [5] = target: T1, STAT3; test: Western blot of STAT3 in OVCAR-3; assay type: cell-based; conditions: OVCAR-3, negative control incapable of binding CRBN
Method in brief: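 OVCAR-3 cells are seeded at 500 × 10^3/well and treated with the test compound at several concentrations and times (read-out at 12 h). Lysis is by sonication at 4 °C in Tris/NaCl/Triton X-100/SDS buffer, pH 7.4, with protease and phosphatase inhibitors. After BCA quantitation, SDS-PAGE and PVDF transfer, blots are probed for STAT3 (1:1000) and GAPDH (1:4000) and imaged by near-infrared fluorescence.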

MTT assay = assay type: cell-based; conditions: Table S4
STAT3 [6] = target: T1, STAT3; conditions: leukemia and lymphoma cell lines; cited from earlier work
tumor = conditions: within two weeks; cited from earlier work
MIA PaCa-2 = test: MTT cytotoxicity assay in MIA PaCa-2; assay type: cell-based; conditions: read-out: IC50 (μM) MIA PaCa-2, 3 days, mean ± SD
Method in brief: as §2

[7] = Homo sapiens, BXPC-3, 72 h, read-out: IC50 (μM) BxPC-3, MTT assay, 3 days, mean ± SD
[8] = read-out: IC50 (μM) BxPC-3, MTT assay, 3 days, mean ± SD

T1 sequence (P40763 whole entry): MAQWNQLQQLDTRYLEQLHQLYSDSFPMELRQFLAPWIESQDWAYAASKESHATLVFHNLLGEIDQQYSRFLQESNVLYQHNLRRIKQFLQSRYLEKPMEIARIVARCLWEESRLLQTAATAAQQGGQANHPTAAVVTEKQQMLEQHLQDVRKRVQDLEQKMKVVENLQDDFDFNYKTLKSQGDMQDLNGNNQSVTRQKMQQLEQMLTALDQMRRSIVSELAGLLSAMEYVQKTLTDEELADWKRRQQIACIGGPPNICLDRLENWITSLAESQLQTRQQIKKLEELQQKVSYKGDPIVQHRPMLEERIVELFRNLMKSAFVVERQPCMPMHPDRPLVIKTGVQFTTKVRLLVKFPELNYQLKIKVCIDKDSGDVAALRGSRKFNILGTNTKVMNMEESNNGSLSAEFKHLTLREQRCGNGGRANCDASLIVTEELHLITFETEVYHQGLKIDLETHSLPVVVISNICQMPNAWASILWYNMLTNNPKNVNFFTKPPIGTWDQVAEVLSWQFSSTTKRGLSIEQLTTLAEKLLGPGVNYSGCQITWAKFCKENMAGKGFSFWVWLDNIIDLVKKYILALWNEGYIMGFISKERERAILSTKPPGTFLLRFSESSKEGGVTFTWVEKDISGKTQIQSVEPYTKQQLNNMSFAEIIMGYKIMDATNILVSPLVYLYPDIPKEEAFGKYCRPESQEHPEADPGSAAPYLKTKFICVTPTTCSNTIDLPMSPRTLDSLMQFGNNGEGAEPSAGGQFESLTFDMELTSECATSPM

O=C(NCCN1CCCCC1)c1cc2c(o1)C(=O)c1ccccc1C2=O [1–6, reference compound]
greater cytotoxicity than napabucasin [1]: > 10 fold | effect on STAT3 expression (STAT3 [2]): did not have any effect

O=C1CCC(N2C(=O)c3cccc(NCCCC4CCN(CCNC(=O)c5cc6c(o5)C(=O)c5ccccc5C6=O)CC4)c3C2=O)C(=O)N1 (stereo not shown) [3–6c, N-(2-(4-(3-((2-(2,6-dioxopiperidin-3-yl)-1,3-dioxoisoindolin-4-yl)amino)propyl)piperidin-1-yl)ethyl)-4,9-dioxo-4,9-dihydronaphtho[2,3-b]furan-2-carboxamide]
IC50 (BxPC-3 [3]; [7]): < 1 µM

O=C1CCC(N2C(=O)c3cccc(NCCCCCC4CCN(CCNC(=O)c5cc6c(o5)C(=O)c5ccccc5C6=O)CC4)c3C2=O)C(=O)N1 (stereo not shown) [3–6d, N-(2-(4-(5-((2-(2,6-dioxopiperidin-3-yl)-1,3-dioxoisoindolin-4-yl)amino)pentyl)piperidin-1-yl)ethyl)-4,9-dioxo-4,9-dihydronaphtho[2,3-b]furan-2-carboxamide]
concentration at which a decrease in pSTAT3 level was achieved (pSTAT3): 1 μM | GSPT1 protein level (GSPT1): did not degrade | inhibition of colony formation (BxPC-3 [4]): greater inhibitory activity than napabucasin | ZFP91 expression at the earlier time point (ZFP91; BxPC-3, 4 h): no effect | concentration at which a decrease in STAT3 protein expression was observed (STAT3 [2]; BxPC-3, 16 h treatment): 5 µM | IC50 (BxPC-3 [3]; [7]): < 1 µM

O=C1CCC(N2C(=O)c3cccc(OCCCCNC(=O)c4cc5c(o4)C(=O)c4ccccc4C5=O)c3C2=O)C(=O)N1 (stereo not shown) [5–5a, N-(4-((2-(2,6-dioxopiperidin-3-yl)-1,3-dioxoisoindolin-4-yl)oxy)butyl)-4,9-dioxo-4,9-dihydronaphtho[2,3-b]furan-2-carboxamide]
fold more potent than 5–5b (BxPC-3 [3]; cytotoxicity IC50): ~2 fold

O=C(NCCOCCOCCNc1cccc2c1C(=O)N(C1CCCNC1=O)C2=O)c1cc2c(o1)C(=O)c1ccccc1C2=O (stereo not shown) [10–5, N-(2-(2-(2-((1,3-dioxo-2-(2-oxopiperidin-3-yl)isoindolin-4-yl)amino)ethoxy)ethoxy)ethyl)-4,9-dioxo-4,9-dihydronaphtho[2,3-b]furan-2-carboxamide]
activity on STAT3 expression compared with XD97 (STAT3 [5]): comparable activity to XD97

CN1C(=O)CCC(N2C(=O)c3cccc(NCCCCCC4CCN(CCNC(=O)c5cc6c(o5)C(=O)c5ccccc5C6=O)CC4)c3C2=O)C1=O (stereo not shown) [11–7, N-(2-(4-(5-((2-(1-methyl-2,6-dioxopiperidin-3-yl)-1,3-dioxoisoindolin-4-yl)amino)pentyl)piperidin-1-yl)ethyl)-4,9-dioxo-4,9-dihydronaphtho[2,3-b]furan-2-carboxamide]
concentration at which a decrease in pSTAT3 level was achieved (pSTAT3): 5 μM | effect on STAT3 expression (STAT3 [2]): did not have any effect

CC(=O)c1cc2c(o1)C(=O)c1ccccc1C2=O [NP, 2-acetylbenzo[f][1]benzofuran-4,9-dione, reference compound]
GSPT1 protein level (GSPT1): not affected | ZFP91 protein level (ZFP91; BxPC-3, 16 h, up to 3 μM): no effect

Nc1cccc2c1C(=O)N(C1CCC(=O)NC1=O)C2=O (stereo not shown) [Pomalidomide]
no cytotoxicity in the MTT assay up to (MTT assay): > 30 µM

NC(=O)CC[C@H](NC(=O)[C@@H]1CC[C@@H]2CCN(C(=O)CCCCCC#Cc3cccc4c3CN(C3CCC(=O)NC3=O)C4=O)C[C@H](NC(=O)c3cc4cc(C(F)(F)P(=O)(O)O)ccc4[nH]3)C(=O)N21)C(=O)NC(c1ccccc1)c1ccccc1 (stereo partly shown) [SD-36]
DC50 values for STAT3 degradation (in words) (STAT3 [6]): nanomolar | tumor response (tumor): complete tumor regression

N-(2-(2-(2-((2-(2,6-dioxopiperidin-3-yl)-1,3-dioxoisoindolin-5-yl)amino)ethoxy)ethoxy)ethyl)-4,9-dioxo-4,9-dihydronaphtho[2,3-b]furan-2-carboxamide [6–6c]
IC50 (MIA PaCa-2): 10.5 ± 3 µM | IC50 (BxPC-3 [3]; [8]): 23.8 ± 3.9 µM

N-(5-(2-(2,6-dioxopiperidin-3-yl)-1-oxoisoindolin-4-yl)pentyl)-4,9-dioxo-4,9-dihydronaphtho[2,3-b]furan-2-carboxamide [8–1]
IC50 (MIA PaCa-2): 6.4 ± 3.4 µM | IC50 (BxPC-3 [3]; [8]): 13.8 ± 7.7 µM
